Source: ChEMBL document CHEMBL1123929, “Investigation of peripheral cholecystokinin receptor heterogeneity by cyclic and related linear analogues of CCK26-33: synthesis and biological properties” (J Med Chem, 1987)
Non-standard residues stand in square brackets, D forms with d. Residues, ends and D or L forms follow the SMILES beside them. *: point of attachment. sY = N[C@@H](Cc1ccc(OS(=O)(=O)O)cc1)C(=O)O; Nle = CCCC[C@H](N)C(=O)O; Boc = CC(C)(C)OC(=O)*

Assays:
Rattus norvegicus = organism: Rattus norvegicus; assay: Evaluated for agonist activity measured as amylase secretion by rat pancreas; assay type: functional
Summary of the method: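 Rat pancreas fragments stimulated with peptide (Na salt form). Amylase released into the medium was measured with Phadebas reagent by the Ceska method. EC50 was taken from concentration–response curves. Results are means of three separate experiments, each value in triplicate.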

Cavia porcellus [1] = organism: Cavia porcellus; assay: Evaluated for contractile activities of guinea pig ileum for agonistic activity; assay type: functional
Summary of the method: (§1)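 Isolated guinea pig ileum contraction by the Hutchinson and Dockray method, with atropine present (1.5 mg/L). Agonism was tested by direct contraction. Antagonism was tested against contraction evoked by 3 × 10⁻⁹ M CCK8. Peptides were used as Na salts. Values are mean ± SEM of three separate experiments.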

Cholecystokinin receptor = target: T1, Cholecystokinin receptor (Mus musculus, UniProt O08786+P56481); assay: Binding affinity measured by inhibiting [3H]Boc[Nle28,31]CCK27-33 specific binding to Cholecystokinin receptor in mouse brain membranes at a KD concentration of 0.19 nM; assay type: cell membranes, Membrane
T1 sequence (O08786 whole entry): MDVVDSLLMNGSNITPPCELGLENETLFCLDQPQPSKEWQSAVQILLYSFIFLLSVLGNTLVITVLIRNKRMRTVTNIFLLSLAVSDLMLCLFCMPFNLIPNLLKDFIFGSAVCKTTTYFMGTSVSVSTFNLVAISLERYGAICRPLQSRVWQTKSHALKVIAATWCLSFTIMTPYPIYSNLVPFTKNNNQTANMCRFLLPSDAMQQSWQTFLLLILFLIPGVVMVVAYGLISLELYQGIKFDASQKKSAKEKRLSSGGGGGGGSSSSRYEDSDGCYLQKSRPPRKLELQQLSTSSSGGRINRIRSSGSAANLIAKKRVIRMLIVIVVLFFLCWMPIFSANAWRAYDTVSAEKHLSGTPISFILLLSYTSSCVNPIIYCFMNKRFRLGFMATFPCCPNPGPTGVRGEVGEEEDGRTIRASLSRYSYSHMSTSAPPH
T1 sequence (P56481 whole entry): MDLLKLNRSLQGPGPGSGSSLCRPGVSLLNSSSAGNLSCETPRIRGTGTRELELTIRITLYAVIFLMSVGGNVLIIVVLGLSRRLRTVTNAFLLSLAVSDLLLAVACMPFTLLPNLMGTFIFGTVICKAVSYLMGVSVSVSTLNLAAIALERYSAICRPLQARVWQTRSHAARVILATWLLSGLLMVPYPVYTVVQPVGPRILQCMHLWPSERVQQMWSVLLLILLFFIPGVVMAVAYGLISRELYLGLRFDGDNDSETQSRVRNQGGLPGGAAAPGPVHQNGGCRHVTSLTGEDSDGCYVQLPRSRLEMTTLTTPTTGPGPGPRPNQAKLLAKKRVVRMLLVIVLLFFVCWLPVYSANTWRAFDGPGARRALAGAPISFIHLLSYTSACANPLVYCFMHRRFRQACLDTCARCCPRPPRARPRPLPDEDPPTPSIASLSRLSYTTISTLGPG

Cavia porcellus [2] = organism: Cavia porcellus; assay: Evaluated for contractile activities of guinea pig ileum for antagonistic activity (contraction induced by 3, 10e -9M of CCK-8); assay type: functional; summary of the method: as §1
[3] = target: T2, Cholecystokinin receptor type A (Rattus norvegicus, UniProt P30551); assay: Evaluated for binding affinity measured by inhibiting [3H]Boc[Nle28,31]CCK27-33 specific binding to Cholecystokinin receptor in rat pancreas membranes at a KD concentration of 4.4 nM; assay type: cell membranes, Membrane
T2 sequence (P30551 whole entry): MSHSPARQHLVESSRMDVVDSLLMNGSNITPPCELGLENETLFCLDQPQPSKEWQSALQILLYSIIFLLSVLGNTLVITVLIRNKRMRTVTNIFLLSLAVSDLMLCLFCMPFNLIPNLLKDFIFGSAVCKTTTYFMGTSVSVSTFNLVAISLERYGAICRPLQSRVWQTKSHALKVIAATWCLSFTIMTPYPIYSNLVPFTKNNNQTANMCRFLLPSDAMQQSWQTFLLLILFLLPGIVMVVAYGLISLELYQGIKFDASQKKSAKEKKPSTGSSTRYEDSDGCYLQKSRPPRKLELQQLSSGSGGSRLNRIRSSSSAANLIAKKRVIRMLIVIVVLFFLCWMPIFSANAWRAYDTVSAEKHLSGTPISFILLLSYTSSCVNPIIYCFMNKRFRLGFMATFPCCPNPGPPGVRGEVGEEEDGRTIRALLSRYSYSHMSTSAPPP

CCCC[C@H](NC(=O)[C@H](Cc1c[nH]c2ccccc12)NC(=O)[C@@H](CCCCN)NC(=O)[C@H](CCCC)NC(=O)[C@H](Cc1ccc(OS(=O)(=O)O)cc1)NC(=O)[C@H](CC(=O)O)NC(=O)OC(C)(C)C)C(=O)N[C@@H](CC(=O)O)C(=O)N[C@@H](Cc1ccccc1)C(N)=O
EC50 (Rattus norvegicus): 40 nM | EC50 (Cavia porcellus [1]): > 10000 nM | Ki (Cholecystokinin receptor): 3e-07 M | EC50 (Cavia porcellus [2]): 15 µM | Ki [3]: 0.34 µM

CCCC[C@H](NC(=O)[C@H](Cc1c[nH]c2ccccc12)NC(=O)[C@@H](CCCCN)NC(=O)[C@H](CCCC)NC(=O)[C@H](Cc1ccc(OS(=O)(=O)O)cc1)NC(=O)[C@H](CC(=O)O)NC(=O)OC(C)(C)C)C(=O)N[C@@H](CC(=O)O)C(N)=O
EC50 (Rattus norvegicus): > 100000 nM | EC50 (Cavia porcellus [1]): > 10000 nM | Ki (Cholecystokinin receptor): > 1e-05 M | EC50 (Cavia porcellus [2]): > 10 µM | Ki [3]: > 10 µM

CCCC[C@H](NC(=O)[C@H](Cc1c[nH]c2ccccc12)NC(=O)[C@H]1CCCCNC(=O)C[C@H](NC(=O)OC(C)(C)C)C(=O)N[C@@H](Cc2ccc(OS(=O)(=O)O)cc2)C(=O)N[C@@H](CCCC)C(=O)N1)C(=O)N[C@@H](CC(=O)O)C(N)=O
EC50 (Rattus norvegicus): > 1000 nM | EC50 (Cavia porcellus [1]): > 10000 nM | Ki (Cholecystokinin receptor): > 0.00001 M | EC50 (Cavia porcellus [2]): > 10 µM | Ki [3]: > 10 µM

CCCC[C@H](NC(=O)[C@H](Cc1ccc(OS(=O)(=O)O)cc1)NC(=O)OC(C)(C)C)C(=O)NCC(=O)N[C@@H](Cc1c[nH]c2ccccc12)C(=O)N[C@@H](CCCC)C(=O)N[C@@H](CC(=O)O)C(=O)N[C@@H](Cc1ccccc1)C(N)=O (Boc-[sY][Nle]GW[Nle]DF-NH2)
EC50 (Rattus norvegicus): 2.8 nM | EC50 (Cavia porcellus [1]): 3.2 nM | Ki (Cholecystokinin receptor): 1.91e-10 M

CSCC[C@H](NC(=O)[C@H](Cc1ccc(OS(=O)(=O)O)cc1)NC(=O)[C@@H](N)CC(=O)O)C(=O)NCC(=O)N[C@@H](Cc1c[nH]c2ccccc12)C(=O)N[C@@H](CCSC)C(=O)N[C@@H](CC(=O)O)C(=O)N[C@@H](Cc1ccccc1)C(N)=O [SINCALIDE]
EC50 (Rattus norvegicus): 1 nM | EC50 (Cavia porcellus [1]): 2 nM | Ki (Cholecystokinin receptor): 4.91e-10 M
